According to ChEMBL document CHEMBL4819107, “Substituted N-(4-amino-2-chlorophenyl)-5-chloro-2-hydroxybenzamide analogues potently inhibit respiratory syncytial virus (RSV) replication and RSV infection-associated inflammatory responses” (Bioorg Med Chem, 2021):
Activity calls are given as the source filed them. The calls are words filed in the database; no cut-off is given here.

Legend:
[1] = system: Respiratory syncytial virus; assay: Antiviral activity against RSV infected in human A549 cells assessed as reduction in viral titer at 10 uM incubated for 15 hrs by immunostaining analysis; type: functional
Method in brief: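 RSV long strain (propagated in HEp-2, sucrose-gradient purified) infected A549 cells at MOI 1 for 2 h. Inoculum removed, then compound at 10 μM for 15 h. Progeny virus titred by immunostaining in HEp-2 cells with biotin-conjugated goat anti-RSV antibody. Log reduction = log10 mean titer of vehicle-treated cells minus log10 mean titer with compound.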

A549 [2] = assay: Cytotoxicity against human A549 cells assessed as reduction in cell viability incubated for 15 hrs by trypan blue assay; settings: a549, 15 h
A549 [3] = assay: Antiinflammatory activity against in human A549 cells assessed as reduction in RSV-induced IRF3 mRNA expression at 10 uM incubated for 4 hrs by qRT-PCR analysis; type: functional, cell-based
A549 [4] = assay: Antiinflammatory activity against in human A549 cells transfected with PRDIII-I-Luc and IRF-3-Luc assessed as reduction in RSV-induced IRF3 activation at 10 uM incubated for 15 hrs by luciferase reporter gene assay; type: functional, cell-based
Method in brief: (§1)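 A549 cells transfected in triplicate with luciferase plasmids, either NF-κB-Luc or IRF-3-site reporters. At 20 h post-transfection, infected with RSV (MOI 1). Virus removed at 2 h, then 10 μM compound added for 15 h. Cells then harvested and lysed for luciferase activity.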

A549 [5] = assay: Antiinflammatory activity against in human A549 cells transfected with NF-kappaB-Luc assessed as reduction in RSV-induced NF-kappaB activation at 10 uM incubated for 15 hrs by luciferase reporter gene assay; type: functional, cell-based; method in brief: as §1
SAEC [6] = assay: Antiinflammatory activity against in human SAEC cells assessed as reduction in RSV-induced MIP-1beta production at 10 uM incubated for 4 hrs by immunoassay; type: functional, cell-based
Method in brief: (§2)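 Primary small airway epithelial cells infected with RSV long strain at MOI 5. Virus removed at 2 h, then 10 μM compound added. Supernatant collected 4 h post-treatment. Cytokines/chemokines quantified with a multiplex human profiling bead kit (Bio-Plex).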

A549 [7] = assay: Antiinflammatory activity against in human A549 cells assessed as reduction in RSV-induced NF-kappaB mRNA expression at 10 uM incubated for 4 hrs by qRT-PCR analysis; type: functional, cell-based
[8] = biological target: T1, Nuclear factor NF-kappa-B complex (Homo sapiens) (UniProt Q00653+P19838+Q04206); assay: Inhibition of NF-kappaB in human A549 cells assessed as reduction in p65 nuclear translocation at 10 uM measured after 15 hrs by Western blot analysis; type: cell-based
Method in brief: (§3)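 A549 cells infected or mock-infected with RSV (MOI 1), then treated with 10 μM compound for 15 h. Nuclear extracts prepared and analysed by western blot after SDS-PAGE and PVDF transfer. β-actin as loading control.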

[9] = biological target: T1, Nuclear factor NF-kappa-B complex (Homo sapiens); assay: Inhibition of NF-kappaB in human A549 cells assessed as reduction in p65 Ser276 phosphorylation at 10 uM measured after 4 hrs by Western blot analysis; type: cell-based
Method in brief: (§4)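 A549 cells infected or mock-infected with RSV (MOI 5), then treated with 10 μM compound for 4 h. Nuclear extracts (or total lysates) prepared, resolved by SDS-PAGE, transferred to PVDF, and probed by western blot. β-actin as loading control.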

[10] = system: Respiratory syncytial virus; assay: Antiviral activity against RSV infected in human A549 cells assessed as reduction in viral RNA at 10 uM measured upto 24 hrs by qRT-PCR analysis; type: functional, organism-based; settings: time hrs <=24
Method in brief: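 A549 cells infected with RSV (MOI 1), then given 10 μM compound. RSV genome copies in cells quantified by RT-qPCR at 6, 15 and 24 h post-treatment. A fusion inhibitor served as a reference control.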

[11] = system: Respiratory syncytial virus; assay: Antiviral activity against RSV infected in human A549 cells assessed as reduction in viral N protein at 10 uM incubated for 15 hrs by Western blot analysis; type: functional, organism-based
Method in brief: (§5)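 A549 cells infected with RSV (MOI 1) and treated with 10 μM compound for 15 h. Viral proteins detected by western blot of lysates using anti-RSV or anti-F antibodies, with β-actin as loading control. Membranes blocked in 5% milk in TBS-Tween 20.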

[12] = biological target: T1, Nuclear factor NF-kappa-B complex (Homo sapiens); assay: Inhibition of NF-kappaB in human A549 cells assessed as reduction in p65 Ser536 phosphorylation at 10 uM measured after 4 hrs by Western blot analysis; type: cell-based; method in brief: as §4
[13] = biological target: T1, Nuclear factor NF-kappa-B complex (Homo sapiens); assay: Inhibition of NF-kappaB in human A549 cells assessed as reduction in p65 Ser536 phosphorylation at 10 uM measured after 15 hrs by Western blot analysis; type: cell-based; method in brief: as §3
[14] = biological target: T2, Interferon regulatory factor 3 (Homo sapiens) (UniProt Q14653); assay: Inhibition of poly I:C-induced IRF3 (unknown origin) transfected in human HEK293 cells co-transfected with IRF3-Luc gene incubated for 4 hrs by luciferase reporter gene; type: cell-based
T2 sequence (whole entry): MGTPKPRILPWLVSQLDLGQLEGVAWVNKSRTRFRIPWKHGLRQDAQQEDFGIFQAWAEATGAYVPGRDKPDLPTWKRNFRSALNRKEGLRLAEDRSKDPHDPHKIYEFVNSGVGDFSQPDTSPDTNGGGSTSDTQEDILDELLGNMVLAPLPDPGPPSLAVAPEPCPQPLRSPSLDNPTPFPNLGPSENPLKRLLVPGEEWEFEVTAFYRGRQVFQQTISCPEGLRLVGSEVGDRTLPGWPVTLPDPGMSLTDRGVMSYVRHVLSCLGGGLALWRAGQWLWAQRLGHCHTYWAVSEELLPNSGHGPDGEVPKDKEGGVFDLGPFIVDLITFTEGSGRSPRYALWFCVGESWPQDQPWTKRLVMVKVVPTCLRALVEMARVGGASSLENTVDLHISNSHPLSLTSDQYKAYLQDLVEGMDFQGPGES
Method in brief: (§6)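 HEK-293 cells transiently transfected with IRF-3 or NF-κB luciferase reporter. At 15 h post-transfection, cells transfected with Poly I:C in the presence of compound. Luciferase activity then measured.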

[15] = biological target: T1, Nuclear factor NF-kappa-B complex (Homo sapiens); assay: Inhibition of NF-kappaB in human A549 cells assessed as reduction in p65 Ser276 phosphorylation at 10 uM measured after 15 hrs by Western blot analysis; type: cell-based; method in brief: as §3
[16] = biological target: T1, Nuclear factor NF-kappa-B complex (Homo sapiens); assay: Inhibition of poly I:C-induced NF-kappaB (unknown origin) transfected in human HEK293 cells co-transfected with NF-kappaB-Luc gene incubated for 4 hrs by luciferase reporter gene; type: cell-based; method in brief: as §6
[17] = biological target: T1, Nuclear factor NF-kappa-B complex (Homo sapiens); assay: Inhibition of NF-kappaB in human A549 cells assessed as reduction in p65 nuclear translocation at 10 uM measured after 4 hrs by Western blot analysis; type: cell-based; method in brief: as §4
[18] = system: Respiratory syncytial virus; assay: Antiviral activity against RSV infected in human A549 cells assessed as reduction in viral titer at 7.5 uM incubated for 15 hrs by immunostaining analysis; type: functional
Method in brief: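 Dose-response: A549 cells infected with RSV long strain at MOI 1, then treated with a range of compound concentrations for 15 h. Total virus harvested and titred by immunostaining in HEp-2 cells with biotin-conjugated goat anti-RSV antibody. Reduction expressed as log decrease in titer relative to vehicle (DMSO) control.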

[19] = system: Respiratory syncytial virus; assay: Antiviral activity against RSV infected in human A549 cells assessed as reduction in viral phosphoprotein at 10 uM incubated for 15 hrs by Western blot analysis; type: functional, organism-based; method in brief: as §5
[20] = system: Respiratory syncytial virus; assay: Antiviral activity against RSV infected in human A549 cells assessed as reduction in viral matrix protein at 10 uM incubated for 15 hrs by Western blot analysis; type: functional, organism-based; method in brief: as §5
[21] = biological target: Interferon regulatory factor 3 (Homo sapiens) (UniProt Q14653); assay: Inhibition of IRF3 in RSV-infected human A549 cells assessed as reduction in IRF3 nuclear translocation at 10 uM measured upto 15 hrs by Western blot analysis; settings: time hrs <=15
[22] = biological target: Interferon regulatory factor 3 (Homo sapiens) (UniProt Q14653); assay: Inhibition of IRF3 in RSV-infected human A549 cells assessed as reduction in IRF3 Ser396 phosphorylation at 10 uM measured upto 15 hrs by Western blot analysis; settings: time hrs <=15
[23] = system: Respiratory syncytial virus; assay: Antiviral activity against RSV infected in human A549 cells assessed as reduction in viral genome copies at 10 uM measured after 15 hrs by RT-qPCR analysis
SAEC [24] = assay: Antiinflammatory activity against in human SAEC cells assessed as reduction in RSV-induced TNF-alpha production at 10 uM incubated for 4 hrs by immunoassay; type: functional, cell-based; method in brief: as §2

T1 sequence (P19838 whole entry, looked up): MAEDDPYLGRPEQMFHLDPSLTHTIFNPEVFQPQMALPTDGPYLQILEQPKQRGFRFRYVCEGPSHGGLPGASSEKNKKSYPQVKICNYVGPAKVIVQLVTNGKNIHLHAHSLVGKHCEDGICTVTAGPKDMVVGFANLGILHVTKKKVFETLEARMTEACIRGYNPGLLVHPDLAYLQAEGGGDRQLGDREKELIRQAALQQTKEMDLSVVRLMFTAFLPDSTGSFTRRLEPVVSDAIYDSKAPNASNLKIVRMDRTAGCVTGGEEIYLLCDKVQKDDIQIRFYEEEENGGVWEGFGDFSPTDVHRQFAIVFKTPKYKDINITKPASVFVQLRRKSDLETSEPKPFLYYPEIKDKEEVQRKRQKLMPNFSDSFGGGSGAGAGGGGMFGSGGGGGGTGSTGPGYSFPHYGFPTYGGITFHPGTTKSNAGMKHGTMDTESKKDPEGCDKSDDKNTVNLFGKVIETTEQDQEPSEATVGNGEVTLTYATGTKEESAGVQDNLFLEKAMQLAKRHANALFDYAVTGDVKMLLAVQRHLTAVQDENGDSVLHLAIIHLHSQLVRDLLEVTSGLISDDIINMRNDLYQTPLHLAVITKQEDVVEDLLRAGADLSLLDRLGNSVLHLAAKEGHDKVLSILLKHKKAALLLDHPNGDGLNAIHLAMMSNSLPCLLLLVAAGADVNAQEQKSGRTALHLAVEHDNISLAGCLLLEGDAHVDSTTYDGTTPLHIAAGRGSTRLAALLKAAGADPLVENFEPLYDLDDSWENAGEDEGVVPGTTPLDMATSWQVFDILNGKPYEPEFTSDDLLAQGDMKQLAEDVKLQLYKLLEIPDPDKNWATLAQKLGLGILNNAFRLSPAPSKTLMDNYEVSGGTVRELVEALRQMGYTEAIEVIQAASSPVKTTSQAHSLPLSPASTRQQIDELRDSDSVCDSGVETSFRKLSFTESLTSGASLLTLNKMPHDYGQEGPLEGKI
T1 sequence (Q00653 whole entry, looked up): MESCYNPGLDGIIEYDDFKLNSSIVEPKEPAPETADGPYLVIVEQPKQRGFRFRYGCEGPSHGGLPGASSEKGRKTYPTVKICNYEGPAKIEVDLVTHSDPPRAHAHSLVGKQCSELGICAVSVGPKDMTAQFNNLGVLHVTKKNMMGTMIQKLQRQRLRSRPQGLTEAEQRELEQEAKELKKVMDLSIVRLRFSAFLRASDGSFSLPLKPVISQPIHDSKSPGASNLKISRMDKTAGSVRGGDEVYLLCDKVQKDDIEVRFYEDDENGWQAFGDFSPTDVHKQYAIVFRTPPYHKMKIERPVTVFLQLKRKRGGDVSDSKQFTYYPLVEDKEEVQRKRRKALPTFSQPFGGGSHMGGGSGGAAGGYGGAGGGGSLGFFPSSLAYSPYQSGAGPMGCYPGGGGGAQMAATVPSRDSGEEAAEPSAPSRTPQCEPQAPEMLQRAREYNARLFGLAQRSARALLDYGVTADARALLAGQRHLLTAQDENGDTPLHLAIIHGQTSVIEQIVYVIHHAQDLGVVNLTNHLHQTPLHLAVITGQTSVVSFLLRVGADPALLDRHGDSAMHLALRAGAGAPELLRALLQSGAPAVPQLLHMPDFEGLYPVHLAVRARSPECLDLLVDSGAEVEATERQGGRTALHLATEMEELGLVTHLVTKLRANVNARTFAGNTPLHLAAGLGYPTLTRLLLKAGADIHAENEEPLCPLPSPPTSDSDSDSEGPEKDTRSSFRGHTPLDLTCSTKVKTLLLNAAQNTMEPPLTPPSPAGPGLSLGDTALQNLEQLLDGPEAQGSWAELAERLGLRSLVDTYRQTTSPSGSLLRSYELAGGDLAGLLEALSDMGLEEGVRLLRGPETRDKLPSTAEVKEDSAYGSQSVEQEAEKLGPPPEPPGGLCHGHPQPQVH
T1 sequence (Q04206 whole entry, looked up): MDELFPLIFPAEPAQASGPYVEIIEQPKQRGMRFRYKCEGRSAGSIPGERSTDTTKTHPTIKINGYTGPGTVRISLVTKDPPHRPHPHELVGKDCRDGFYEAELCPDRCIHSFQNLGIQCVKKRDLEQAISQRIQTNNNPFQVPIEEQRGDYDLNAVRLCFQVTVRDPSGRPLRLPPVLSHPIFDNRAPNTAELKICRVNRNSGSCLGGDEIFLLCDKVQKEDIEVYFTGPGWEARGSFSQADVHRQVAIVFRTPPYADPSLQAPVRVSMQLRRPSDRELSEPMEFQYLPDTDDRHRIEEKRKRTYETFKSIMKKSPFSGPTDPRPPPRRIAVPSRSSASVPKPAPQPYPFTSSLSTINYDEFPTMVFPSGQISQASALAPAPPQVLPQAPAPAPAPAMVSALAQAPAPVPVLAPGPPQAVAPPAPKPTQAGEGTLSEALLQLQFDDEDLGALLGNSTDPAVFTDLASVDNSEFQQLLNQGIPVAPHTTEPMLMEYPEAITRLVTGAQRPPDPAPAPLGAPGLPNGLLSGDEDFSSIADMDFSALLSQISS

O=C(Nc1ccc(NC2CCCC2)cc1Cl)c1cc(Cl)ccc1O
log(activity) [1]: 1.44

CCCC(C)(C)Nc1ccc(NC(=O)c2cc(Cl)ccc2O)c(Cl)c1
log(activity) [1]: 1.81
CC50 (A549 [2]): 23.7 µM

O=C(Nc1ccc(NCC2CCCC2)cc1Cl)c1cc(Cl)ccc1O
log(activity) [1]: 1.42
CC50 (A549 [2]): 141 µM

CC(=O)Nc1ccc(NC(=O)c2cc(Cl)ccc2O)c(Cl)c1
log(activity) [1]: 0.09

CCCNc1ccc(NC(=O)c2cc(Cl)ccc2O)c(Cl)c1
log(activity) [1]: 1.82
inhibition (A549 [3]): Active
CC50 (A549 [2]): 69.7 µM
inhibition (A549 [4]): Active
inhibition (A549 [5]): Active
inhibition (SAEC [6]): Active
inhibition (A549 [7]): Active

O=C(Nc1ccc(NCc2ccco2)cc1Cl)c1cc(Cl)ccc1O
inhibition [8]: Active
inhibition [9]: inactive
log(activity) [1]: 2.13
inhibition [10]: Active
inhibition [11]: Active
inhibition [12]: Active
inhibition [13]: Active
inhibition (A549 [3]): Active
CC50 (A549 [2]): 76.3 µM
inhibition [14]: Active
inhibition (A549 [4]): Active
inhibition (A549 [5]): Active
inhibition [15]: Active
inhibition [16]: Active
inhibition [17]: Active
log(activity) [18]: 1.22
inhibition [19]: Active
inhibition [20]: Active
inhibition [21]: Active
inhibition [22]: Active
inhibition (A549 [7]): Active

CC(C)(C)OC(=O)N1CCC(CNc2ccc(NC(=O)c3cc(Cl)ccc3O)c(Cl)c2)CC1
log(activity) [1]: 1.53

CS(=O)(=O)CCCn1c(Cn2c(=O)n(CC(F)(F)F)c3ccncc32)cc2cc(Cl)ccc21
inhibition [10]: Active
inhibition [23]: inactive

CCCN(CCC)c1ccc(NC(=O)c2cc(Cl)ccc2O)c(Cl)c1
log(activity) [1]: 1.91
inhibition (SAEC [24]): Active
inhibition (A549 [3]): Active
CC50 (A549 [2]): 323 µM
inhibition (A549 [4]): Active
inhibition (A549 [5]): Active
inhibition (A549 [7]): Active

O=C(Nc1ccc(NCC2CCNCC2)cc1Cl)c1cc(Cl)ccc1O
log(activity) [1]: -0.07

Nc1ccc(NC(=O)c2cc(Cl)ccc2O)c(Cl)c1
log(activity) [1]: -0.01
